Screens deposited in PubChem by Broad Institute.
FGF22 binding – FGF22 (human) thermal shift binding; Q9HCT0; recombinant FGF22 thermal shift, SYPRO orange fluorescence; percent of sucrose octasulfate shift, DMSO zero; activity (Tm shift, normalised), % at 9.99 µM; 340,000 compounds, 1.5% hits;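 active = mean Tm shift, scaled 0 neutral to 100 positive control, at about 1.3% or above, every replicate too, limit read from the data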
AF4-AF9 inh – blocks AF4 peptide binding to human AF9 | P42568 | AlphaScreen, biotin-AF4 peptide binding to FLAG-AF9 | inhibition, % at 10 µM | 350,000 compounds, 0.47% hits;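 active = every replicate reaching a set inhibition limit, whatever the replicate mean, cut at about 25% in these data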;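 also: 0% = plate neutral control median and 100% = total signal loss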
Target sequence (P42568 whole entry, looked up): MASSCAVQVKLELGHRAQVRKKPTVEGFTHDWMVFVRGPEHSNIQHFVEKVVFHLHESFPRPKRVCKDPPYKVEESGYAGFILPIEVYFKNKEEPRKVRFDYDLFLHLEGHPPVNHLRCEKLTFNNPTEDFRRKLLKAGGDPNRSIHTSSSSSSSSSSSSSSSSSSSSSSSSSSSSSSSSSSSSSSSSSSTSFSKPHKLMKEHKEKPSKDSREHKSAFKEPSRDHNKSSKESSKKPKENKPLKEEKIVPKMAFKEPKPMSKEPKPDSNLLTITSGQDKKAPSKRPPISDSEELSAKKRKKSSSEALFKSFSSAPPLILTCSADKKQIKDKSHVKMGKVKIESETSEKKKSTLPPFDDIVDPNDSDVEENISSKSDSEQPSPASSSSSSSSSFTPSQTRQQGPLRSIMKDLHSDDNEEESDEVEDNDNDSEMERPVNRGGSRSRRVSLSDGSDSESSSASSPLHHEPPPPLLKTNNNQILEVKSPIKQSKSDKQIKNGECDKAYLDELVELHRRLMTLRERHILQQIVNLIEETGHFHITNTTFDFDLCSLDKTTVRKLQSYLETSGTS
PDI inh – PDI (human) enzyme inhibition | PDI insulin aggregation turbidity, A650, 90 min | 350,000 compounds, 0.052% hits | P07237 | inhibition, % at 10 µM;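 active = mean inhibition across replicates of 30% or more, whatever share of single replicates reach that level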
ARNT TACC3 PPI – ARNT/TACC3 interaction disruption; inhibition, % at 9.99 µM; Q9Y6A5; AlphaScreen His-ARNT PAS-B/GST-TACC3 binding, luminescence; TACC3 fragment carries E629A point mutation; 390,000 compounds, 0.66% hits;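 active = mean inhibition of replicates at least 50% and at least half of replicates each reaching 50%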;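 also: 0% = complete ARNT plus TACC3 wells and 100% = ARNT alone without TACC3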
ERp5 inh – ERp5 (human) disulfide isomerase inhibition | ERp5 insulin aggregation, absorbance 650 nm, 90 min | inhibition, % at 9.99 µM | 350,000 compounds, 0.05% hits;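 active = mean replicate inhibition above about 25%, with every replicate also reaching it, limit read from the data, passing the limit was not always enough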
FN deposit inh – fibronectin deposition inhibition | AH1F fibroblasts, Alexa488-fibronectin deposition fluorescence, overnight | inhibition, % at 12.6 µM | 350,000 compounds, 0.086% hits | AID 743247;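 active = mean inhibition across replicates of 30% or more, regardless of how many single replicates reach that level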;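 also: positive control wells lacked labelled fibronectin entirely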
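Material: AH1F fibroblast monolayer depositing Alexa488-labelled fibronectin into matrix / Amount: 10000 AH1F cells per well / Signal: fluorescence 485/525 nm / Medium: DMEM, 2% serum / Compound: single dose, pinned / Incubation: 1 h cell adhesion before compound, then overnight fibronectin incubation / Reagent: Alexa488-FN, 24 nM final / Read-out: inhibition of fibronectin deposition signal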
ARNT Alpha ctr-1 – interferes with AlphaScreen signal, flagging false ARNT-TACC3 hits; His-ARNT PASB-GST AlphaScreen artifact counter-screen, luminescence; 1,200 compounds, 50% hits; shares compounds with ARNT TACC3 PPI; AC50, µM (top dose mostly 68 µM), for inactives: at the top dose activity change, negative = signal decrease;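 active = every separate test run was called active for a drop in luminescence, with AC50 within twice the top valid dose, actives reach about 71 µM in these data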
ARNT Alpha ctr-2 – produces AlphaScreen artifacts in ARNT-TACC3 counter-screen. shares compounds with ARNT TACC3 PPI. Dual-tagged His-ARNT PASB-GST AlphaScreen artifact counter-screen. AC50, µM. 45 compounds, 70% hits;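 active = luminescence drop, with half-maximal potency fitted within twice the sample's top valid dose, cut at about 70 µM in these data; inactive = the rest, including signal moving the wrong way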
The depositor's hits bear a star. Shown are actives, neighbours in structure and some others; about 2.1% of the full set was active somewhere.

`Cc1ccccc1-n1c(SCC(=O)Nc2ccc3c(c2)OCO3)nnc1-c1ccccn1` gave PDI inh -1, ARNT TACC3 PPI 61*, FN deposit inh 20 and ARNT Alpha ctr-1 -31%.
For CC(C)NC(=O)Nc1cccc2c1O[C@@H](CN(C)C(=O)NC(C)C)[C@H](C)CN(C)C2=O the results were FN deposit inh -6.
For Cc1cc2c(NC(=O)CC(C)(C)CC(=O)O)cccc2nn1 the results were FGF22 binding 0, AF4-AF9 inh 1, PDI inh 9, ARNT TACC3 PPI 27*, ERp5 inh 5, FN deposit inh -4 and ARNT Alpha ctr-1 -10%.
Screening C/C(=N\NC(=O)C(c1ccccc1)c1ccccc1)c1ccc(O)cc1 returned FGF22 binding 0, AF4-AF9 inh 1, PDI inh -1, ARNT TACC3 PPI 60*, ERp5 inh 3, FN deposit inh 6 and ARNT Alpha ctr-1 -15%.
For COc1ccc(-c2nc(C#N)c(N3CCCCCC3)o2)cc1 the results were PDI inh 1 and ARNT TACC3 PPI 27.
For Cc1ccc(N(C)S(=O)(=O)c2cccc(C(=O)Oc3ccc4c(C)cc(=O)oc4c3)c2)cc1 the results were FGF22 binding 0, AF4-AF9 inh -6, PDI inh -6, ARNT TACC3 PPI 53*, ERp5 inh 9, FN deposit inh -1 and ARNT Alpha ctr-1 -21%.
Screening C/C(=N\NC(=O)c1cccc2ccccc12)c1ccccn1 returned FGF22 binding 0, AF4-AF9 inh -2, PDI inh -9, ARNT TACC3 PPI 63*, ERp5 inh -11, FN deposit inh 0 and ARNT Alpha ctr-1 29µM*.
`C[C@@H]1C(=O)N[C@@H](c2ccc3c(c2)OCO3)CC=CC[C@H](C)Oc2ccccc2C(=O)N1C` (mixture of isomers) gave FN deposit inh -4.
O=C(C[C@@H]1CC[C@@H]2[C@H](COC[C@@H](O)CN2C(=O)Nc2ccc(Cl)cc2)O1)NC1Cc2ccccc2C1 was read as FGF22 binding -1, AF4-AF9 inh -6, ARNT TACC3 PPI -10, ERp5 inh -4 and FN deposit inh 12.
`Nc1nc(-c2ccccn2)nc(N)c1Cc1ccc(Cl)cc1Cl` gave FGF22 binding 0, AF4-AF9 inh -1, PDI inh -8, ARNT TACC3 PPI 57*, ERp5 inh -2, FN deposit inh -4, ARNT Alpha ctr-1 26µM* and ARNT Alpha ctr-2 12*.
Screening CCOC(=O)/C(=N/Nc1ccccc1OC)N1CCCc2ccccc21 returned FGF22 binding 0, AF4-AF9 inh 6, PDI inh -10, ARNT TACC3 PPI 34*, FN deposit inh -2 and ARNT Alpha ctr-1 44µM*.
Screening CC(C)C(=O)NC(c1ccco1)c1cc(Cl)c2cccnc2c1O (stereo not given) returned ARNT Alpha ctr-2 43*.
Screening Cc1cc(C)c(C(N)=O)c(Nc2cccc3ccccc23)n1 returned PDI inh 4, ARNT TACC3 PPI 68* and ARNT Alpha ctr-1 -9%.
For Oc1ccc(C2=Nn3c(nnc3-c3ccco3)SC2)cc1O the results were PDI inh 18, ARNT TACC3 PPI 70* and ARNT Alpha ctr-1 -35%.
`C/C=C/c1ccc(OC)c(OC(C)=O)c1` gave PDI inh -7, ARNT TACC3 PPI -5 and FN deposit inh 5.
`CC(C)(C)c1nnc2sc(SCC(=O)c3ccccc3)nn2c1=O` gave PDI inh 0 and ARNT TACC3 PPI -3.
`CC(C)NC(=O)Nc1ccc2c(c1)CC(=O)N([C@H](C)CO)C[C@@H](C)[C@@H](CN(C)Cc1ccc(Oc3ccccc3)cc1)O2` gave FGF22 binding 0, AF4-AF9 inh inconclusive, ARNT TACC3 PPI active, ERp5 inh inconclusive and ARNT Alpha ctr-1 71µM*.
Screening Cc1cccc(O)c1C returned FGF22 binding 0, AF4-AF9 inh -3 and ERp5 inh 6.
For O=C(Cc1ccccc1)NC(c1ccco1)c1ccc2cccnc2c1O (stereo not given) the results were ARNT Alpha ctr-2 8.7*.
CC(C)NC(=O)N1[C@H](CO)[C@@H](c2ccccc2)[C@H]1CNC(=O)CN(C)C was read as ARNT TACC3 PPI -8 and FN deposit inh -13.
For O=C(O)c1ccc(-c2cccc(Cl)c2)o1 the results were PDI inh 6, ARNT TACC3 PPI 2 and ERp5 inh 3.
O=C(NCCCN1CCCCCC1)c1ccc(CS(=O)(=O)Cc2ccccc2F)o1 was read as PDI inh 3 and ARNT TACC3 PPI 20.
Screening CNC[C@H]1Oc2ccccc2C(=O)N(C)C[C@@H]1C returned FN deposit inh 3.
For CCN(CC)c1ccc(Nc2nc(N3CCOCC3)c3ccccc3n2)cc1 the results were PDI inh 4, ARNT TACC3 PPI 55*, FN deposit inh 2 and ARNT Alpha ctr-1 5.7µM*.
Screening O=C(CSc1ccc(-c2ccccn2)nn1)N1CCCC1 returned FGF22 binding 0, AF4-AF9 inh -4, PDI inh 3, ARNT TACC3 PPI 85*, ERp5 inh 3, FN deposit inh 1, ARNT Alpha ctr-1 48µM* and ARNT Alpha ctr-2 23*.
